Assay outcomes as filed in PubChem BioAssay.
miR-122 sensor – miR-122 Renilla sensor signal increase in Huh7, primary screen, miR-122 inhibitor project, cell-based, single point, plate reader; Huh7 miR-122 Renilla luciferase sensor, 48 h; neutral wells = 0, positive control = 100; activation (reporter increase), % at 12.5 µM; actives 0.3% (n = 340,000); AID 602342, 2012;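 active = mean replicate activation score at least 90 and every replicate individually at or above 90; inconclusive = only one of the two criteria met; inactive = neither criterion met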;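 note: higher luciferase means less miR-122 activity so hits act as miR-122 inhibitors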
E-sel inducer – E-selectin induction in HUVECs, primary screen, imaging, HUVEC, immunofluorescence imaging, single point; normalized: neutral wells 0, TNF-alpha wells 100; activation, % at 7.58 µM; actives 0.37% (n = 260,000); AID 686992, 2013;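 active = mean E-selectin-positive cell signal at least 10% of the positive control, reached in at least 60% of replicates, without over 20% cell loss; inconclusive = no rule given, readout overlaps actives, possibly toxicity-flagged; inactive = the rest, including those meeting only one limit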
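Read-out basis: % PE-positive cells; Test system: HUVEC primary endothelial cells; Technique: immunofluorescence imaging; Dosing: single-point compound dose.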
DENV2 CPE rescue – inhibitors of DENV2 cytopathic effect, primary screen, cell-based, plate reader, single concentration; DENV2-infected cells, cytopathic effect rescue; CPE inhibition, % at 9.99 µM; actives 1.7% (n = 350,000); AID 651640, 2012; in the data active = CPE inhibition above about 20%, passing the limit was not always enough; inconclusive = no clear call, values can overlap the other calls; tested in BHK-21 cells;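 note: 0% = median of neutral control wells and 100% = median of positive control wells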
GSIS activator – GLuc luminescence reporter in INS-1E cells, primary screen for activators of glucose-dependent secretion of insulin; AID 743287, 2014; actives 0.61% (n = 370,000); activation, % at 16.6 µM; INS-1E GLuc reporter insulin secretion, 2-3 h;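 active = lowest replicate activation of at least 40%, so every replicate reaches that level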;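 note: 0% = median of neutral control wells and 100% = median of IBMX positive control wells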
ERAP1 inh – human ERAP1 aminopeptidase inhibitors, primary screen, biochemical, single point, plate reader | Endoplasmic reticulum aminopeptidase 1 (Homo sapiens), Q9NZ08 | recombinant ERAP1, Leu-AMC fluorescence, 60 min | inhibition, % at 10.7 µM | actives 0.15% (n = 340,000) | AID 652197, 2013;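 active = mean replicate inhibition of at least 30%, or all replicates individually reaching that 30% level; inactive = mean below 30% and not every replicate reaching it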;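 note: 0% = neutral control wells and 100% = L-leucinethiol positive control wells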
Target sequence (Q9NZ08 whole entry, looked up): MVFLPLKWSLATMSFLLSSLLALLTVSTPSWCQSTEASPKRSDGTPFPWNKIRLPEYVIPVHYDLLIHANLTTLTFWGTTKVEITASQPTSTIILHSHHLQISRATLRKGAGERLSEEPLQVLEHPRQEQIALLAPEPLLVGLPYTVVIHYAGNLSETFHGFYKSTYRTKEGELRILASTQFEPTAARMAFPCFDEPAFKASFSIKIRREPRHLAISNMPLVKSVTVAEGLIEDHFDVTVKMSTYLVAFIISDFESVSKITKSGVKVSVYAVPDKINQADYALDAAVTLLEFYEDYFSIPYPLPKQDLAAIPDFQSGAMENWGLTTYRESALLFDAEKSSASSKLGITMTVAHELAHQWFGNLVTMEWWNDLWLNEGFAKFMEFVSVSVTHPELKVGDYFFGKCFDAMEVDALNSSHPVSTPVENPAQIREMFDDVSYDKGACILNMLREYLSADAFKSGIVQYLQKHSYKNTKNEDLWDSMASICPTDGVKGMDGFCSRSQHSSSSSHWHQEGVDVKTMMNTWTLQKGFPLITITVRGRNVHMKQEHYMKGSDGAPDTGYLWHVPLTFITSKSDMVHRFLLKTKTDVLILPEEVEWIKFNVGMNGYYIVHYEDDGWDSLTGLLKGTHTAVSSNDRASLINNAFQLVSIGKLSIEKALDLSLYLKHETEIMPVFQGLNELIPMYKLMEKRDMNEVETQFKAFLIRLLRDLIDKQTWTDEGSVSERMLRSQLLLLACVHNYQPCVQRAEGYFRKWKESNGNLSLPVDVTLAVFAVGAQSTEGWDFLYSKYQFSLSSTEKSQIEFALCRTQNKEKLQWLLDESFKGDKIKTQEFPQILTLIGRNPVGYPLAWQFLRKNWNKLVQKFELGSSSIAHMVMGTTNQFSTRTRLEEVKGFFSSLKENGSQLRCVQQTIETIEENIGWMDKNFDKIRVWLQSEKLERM
F508del corr – F508del CFTR correction, initial screen, CFBE line, single point; CFBE cells, YFP halide quenching; stimulated with forskolin plus potentiator P3; % fluorescence drop versus neutral controls; activity (quench increase), % at 7.58 µM; actives 0.36% (n = 350,000); AID 720511, 2013;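 active = mean added fluorescence quench of at least 8% versus neutral control, with both replicates also reaching 8%; inconclusive = only one of the mean or replicate conditions met; inactive = mean below 8% and not both replicates reaching 8%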;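 note: cells transiently co-express mutant CFTR-F508del with the halide-sensitive YFP; corrector assay measuring rescue of mutant channel to the surface after 24 h compound exposure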
The depositor's hits bear a star; ? = inconclusive; . = no result given; [ ] = another dose, or the depositor's remark. Shown are actives, neighbours in structure and some others; about 2.6% of the full set was active somewhere.

SMILES	miR-122 sensor	E-sel inducer	DENV2 CPE rescue	GSIS activator	ERAP1 inh	F508del corr
COc1ccc(NC(=O)Nc2ccc3c(c2)[C@@H]2C[C@@H](CC(=O)N4CCOCC4)O[C@@H](CO)[C@@H]2O3)cc1	0[16.7 µM]	-1	10	0	.	0
C[C@@H]1CN([C@H](C)CO)C(=O)c2cc(NS(C)(=O)=O)ccc2O[C@@H](C)CCCCO[C@@H]1CN(C)C	-6[16.7 µM]	0	-1	13	-6	-1
COc1ccc(NC(=O)COC(=O)CNC(=O)C2CCCCC2)cc1OC	0	0	9	59*	0	1
FC(F)(F)c1cccc(Cn2c3[n+](c4ccc(C(F)(F)F)cc42)CCCCC3)c1	.	.	6	4	3	2
O=C(CC(F)(F)F)N1C[C@H]2[C@@H](c3ccccc31)[C@@H](CO)N2C(=O)C1CCCC1	0[16.7 µM]	0	0	-5	-1	1
C[C@@H]1CCCCO[C@@H](CN(C)Cc2ccccc2)[C@H](C)CN([C@H](C)CO)C(=O)c2cc(NC(=O)Nc3ccc(F)cc3)ccc2O1	0[16.7 µM]	0	41*	-6	2	1
CC(C)C[C@@H](CO)NS(=O)(=O)c1c(F)cccc1F	-6	0	49*	0	-6	-2
COC(=O)Cn1c(C(=O)N(C)C)cc2c1C[C@H]1CN(C(=O)c3ccccc3)[C@@](Cc3ccc(F)cc3)(C(=O)OC)[C@@H]21	.	0	63*	-4	.	-4
O=C(NCC[C@H]1CC[C@@H](NC(=O)C2CC2)[C@@H](CO)O1)c1cc(Cl)cc(Cl)c1	.	0	-3	6	-1	0
COc1ccc(/C=C/C(=O)OCC(=O)c2ccc3c(c2)NC(=O)CO3)cc1	-5	0	-11	4	.	-2
Cc1cc2c(cc1S(=O)(=O)Nc1ccc(F)cc1)n(C)c(=O)c(=O)n2C	19	0	-5	-28	2	11*
CN(CC(=O)Nc1ccccc1Cl)C1CCCCC1	.	0	13	0	-3	0
C[C@@H]1CN([C@H](C)CO)C(=O)c2cc(NC(=O)Nc3ccccc3)ccc2O[C@@H]1CN(C)S(=O)(=O)c1ccc(Cl)cc1	100*[16.7 µM]	3	-5	-30	1	3
CCOc1ccccc1NC(=O)Cn1nnc(C(=O)NCc2ccco2)c1N	136*	.	.	.	.	.
CCN(Cc1ccccc1)S(=O)(=O)c1ccccc1Br	9	0	1	41*	0	-6
CN1[C@H](C(=O)NC2Cc3ccccc3C2)[C@@H](CO)[C@@H]2Cn3c(ccc(-c4ccccc4)c3=O)[C@@H]21	-7[16.7 µM]	0	-4	-8	0	-1
CN(C)CCCNc1cc(C(C)(C)C)nc2c(-c3ccc(Cl)cc3)cnn12	-1	0	-16	411*	-1	-11
C[C@@H]1CN([C@H](C)CO)S(=O)(=O)c2ccc(C#CC(C)(C)O)cc2O[C@H]1CN(C)C(=O)C1CCCCC1	-10[16.7 µM]	1	14	-2	.	1
C[C@H](CO)N1C[C@H](C)[C@H](CN(C)C(=O)Nc2ccc(F)cc2)Oc2c(NC(=O)c3nc4ccccc4s3)cccc2C1=O	-2[16.7 µM]	0	31*	-25	0	-1
N#CC(Cc1ccccc1OC(F)F)c1nc2ccccc2[nH]1 (stereo not drawn)	.	.	25*	-16	-1	1
CCOC(=O)c1cc2c(=Cc3ccc(N(C)C)cc3)c3ccccc3n2[n+]1C	.	139*	35*	-20	0	9.9*
O=C(NCC[C@H]1CC[C@H](NS(=O)(=O)c2ccc(Oc3ccccc3)cc2)[C@@H](CO)O1)C1CC1	.	1	85*	-1	-1	3
N#Cc1cccc(-c2ccc3c(c2)[C@@H]2[C@@H](CCN2S(=O)(=O)c2ccccc2)[C@@H](CO)N3)c1	-8[16.7 µM]	0	-3	7	-1	2
C[C@@H]1CCCCO[C@H](CN(C)C(=O)CCCN(C)C)[C@@H](C)CN([C@H](C)CO)C(=O)c2cc(NC(=O)CCCN(C)C)ccc2O1	.	.	20*	18	-4	2
CC(C)[C@H](NC(=O)c1ccc(Cl)c(Cl)c1)C(=O)N1CCC[C@H]1C(=O)NCCc1ccccc1Cl	.	17	23*	-36	2	-2
SMILES	miR-122 sensor	E-sel inducer	DENV2 CPE rescue	GSIS activator	ERAP1 inh	F508del corr
O=C(CCNC(=O)c1ccco1)NCCc1ccc(Cl)cc1	-2	0	-1	17	4	2
COc1ccc2c3c(n(C)c2c1)[C@@H](CO)NCC31CCN(S(=O)(=O)c2cccc(C)c2)CC1	.	0	39*	-11	0	3
CCCNC(=O)N(C)C[C@@H]1Oc2ncc(-c3ccccc3F)cc2C(=O)N([C@H](C)CO)C[C@@H]1C	19[16.7 µM]	0	-2	8	0	2
COc1ccc(CN2CCC[C@]3(N[C@H](c4ccc(OC)cc4)[C@@H]4C(=O)N(C)C(=O)[C@@H]43)C2=O)cc1	-1	0	27*	-8	1	4
CCOC(=O)c1ccc(NC(=O)c2nc[nH]c2C(=O)NC2CCN(C(=O)OC(C)(C)C)CC2)cc1	0	0	68*	-3	0	-1
O=c1c2sccc2n(Cc2cccc(F)c2)c(=O)n1-c1ccc(F)cc1	.	.	.	46*	.	.
N#Cc1cc2cc3c(cc2nc1Cl)OCCO3	-2	0	41*	.	-3	-3
COc1ccc(NC(=O)N(C)C[C@H]2Oc3ccc(NC(=O)c4ccncc4)cc3CC(=O)N([C@H](C)CO)C[C@@H]2C)cc1	-3[16.7 µM]	41*	-1	10	4	0
O=S(=O)(c1cccs1)N1CCCCN2[C@H](C1)[C@H](c1ccc(-c3ccccc3)cc1)[C@@H]2CO	12[16.7 µM]	0	-4	-4	-1	1
CN1C(c2ccccc2)CCOS1(=O)=O (stereo not drawn)	-9	.	47*	6	7	-2
CC(C)(C)c1ccc(-c2csc(NNC3=NCCCCC3)n2)cc1	.	.	.	-12	.	.
O=C(NC(=S)Nc1ccc(Cl)cc1)c1ccccc1	.	0	7	-5	1	2
CCOc1ccccc1N(CC(=O)Nc1cccnc1)S(=O)(=O)c1ccc(C)cc1	128*	3	5	-3	12	1
CS(=O)(=O)NNC(=O)c1csc(Cc2c(Cl)sc3ccc(Cl)cc23)n1	.	63*	1	14	.	4
Cc1noc(C)c1NC(=O)Nc1ccc2c(c1)C(=O)N([C@H](C)CO)C[C@H](C)[C@H](CN(C)C(=O)Nc1cccc3ccccc13)OCCCC[C@H](C)O2	4[16.7 µM]	0	13	-26	.	1
COCc1cn(CC[C@@H]2CC[C@@H](NC(=O)CCN3CCCCC3)[C@@H](CO)O2)nn1	.	0	-4	12	-12	2
